Reference: ChEMBL document CHEMBL3769308, “Melanin-Concentrating Hormone Receptor 1 Antagonists Lacking an Aliphatic Amine: Synthesis and Structure-Activity Relationships of Novel 1-(Imidazo[1,2-a]pyridin-6-yl)pyridin-2(1H)-one Derivatives” (J Med Chem, 2016)
pIC50: −log10 of the molar value.

What was measured:
[1] = target: Melanin-concentrating hormone receptor 1 (Rattus norvegicus, UniProt P97639); experiment: Displacement of [125I]-MCH (4 to 19 residues) from rat MCHR1 expressed in CHO cell membranes after 1 hr by liquid scintillation counting analysis
Sequence of Melanin-concentrating hormone receptor 1 (Rattus norvegicus, UniProt P97639) (P97639 whole entry, the tested form may be a part): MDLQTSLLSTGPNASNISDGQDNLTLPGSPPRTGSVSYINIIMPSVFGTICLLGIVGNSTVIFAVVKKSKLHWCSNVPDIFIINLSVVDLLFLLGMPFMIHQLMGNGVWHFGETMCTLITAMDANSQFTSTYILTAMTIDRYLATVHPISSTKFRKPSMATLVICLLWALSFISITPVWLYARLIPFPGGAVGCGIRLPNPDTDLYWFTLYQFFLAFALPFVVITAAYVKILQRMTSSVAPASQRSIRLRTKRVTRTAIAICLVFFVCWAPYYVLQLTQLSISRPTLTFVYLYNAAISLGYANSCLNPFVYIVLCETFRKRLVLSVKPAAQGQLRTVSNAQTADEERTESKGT
In short: (§1)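 Membranes from MCHR1-expressing CHO cells, homogenized in NaHCO3/EDTA with protease inhibitors, 100000g pellet held at 2 mg/mL protein in 20 mM Tris-HCl pH 7.5, 5 mM EDTA, protease inhibitors.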

[2] = target: T1, Melanin-concentrating hormone receptor 1 (Homo sapiens, UniProt Q99705); experiment: Displacement of [125I]-MCH (4 to19 residues) from human MCHR1 expressed in CHO cell membranes after 1 hr by liquid scintillation counting analysis; in short: as §1
T1 sequence (Q99705 whole entry, the tested form may be a part): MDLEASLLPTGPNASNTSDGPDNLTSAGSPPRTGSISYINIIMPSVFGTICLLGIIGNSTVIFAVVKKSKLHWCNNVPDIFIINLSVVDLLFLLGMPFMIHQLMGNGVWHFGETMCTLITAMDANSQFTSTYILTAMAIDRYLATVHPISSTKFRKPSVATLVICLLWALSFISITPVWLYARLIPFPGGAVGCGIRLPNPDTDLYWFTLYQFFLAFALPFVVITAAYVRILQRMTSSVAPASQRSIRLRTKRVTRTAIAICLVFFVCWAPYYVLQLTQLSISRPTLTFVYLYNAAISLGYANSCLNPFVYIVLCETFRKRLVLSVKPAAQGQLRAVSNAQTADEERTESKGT

[3] = target: T1, Melanin-concentrating hormone receptor 1; type: functional, cell-based, CHO
Rattus norvegicus [4] = experiment: Antiobesity activity in diet-induced obese F344/jcl rat assessed as reduction in body weight at 1 mg/kg, po qd administered through repeated dosing for 2 weeks measured during 2 weeks of dosing relative to vehicle-treated control; type: functional; set-up: scale not given: the % may be the effect or the level left
In short: (§2)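 Male DIO F344/Jcl rats (45 weeks old) on high-fat diet since 5 weeks of age, singly housed, habituated to oral dosing with tap water, grouped by day−1 food intake and body weight. Once-daily oral dosing in 0.5% methylcellulose at 2 mL/kg for 2 weeks, 1−3 h before dark onset, 6 rats/group. Food intake measured every 2 or 3 days; body weight change as % of initial.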

Rattus norvegicus [5] = experiment: Anorectic activity in diet-induced obese F344/jcl rat assessed as inhibition of cumulative food intake at 1 mg/kg, po qd administered through repeated dosing for 2 weeks measured during 2 weeks of dosing relative to vehicle-treated control; type: functional; settings: 336 h; in short: as §2
[6] = Lipophilicity, log D of the compound at pH 7.4; type: physicochemical; settings: buffer
In short: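 Chromatographic HPLC method with UV detection, estimating octanol/buffer partition at pH 7.4.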

SMILES | pIC50 [1] | pIC50 [2] | pIC50 [3] | Activity (Rattus norvegicus [4]) | inhibition in vivo at 1 mg/kg (Rattus norvegicus [5]) | logD [6]
Cc1nc2ccc(NC(=O)COc3ccc(OC(F)(F)F)cc3)cn2c1C | 8.11 | 8.42 | – | – | – | –
Cc1c(C2CC2)nc2ccc(-n3ccc(OCc4csc(Cl)c4)cc3=O)cn12 | 8.12 | 8.11 | 7.72 | – | – | –
Cc1c(C2CC2)nc2ccc(-n3ccc(OCc4ccsc4)cc3=O)cn12 | 7.27 | 7.60 | – | – | – | –
Cc1c(C2CC2)nc2ccc(-n3ccc(OCc4ccccn4)cc3=O)cn12 | 6.82 | 6.62 | – | – | – | –
CC(C)CC(N(C)C)C1(c2ccc(Cl)cc2)CCC1 (stereo unspecified) [SIBUTRAMINE] | – | – | – | 3.4% | 21.5% | –
Cc1c(C2CC2)nc2ccc(-n3cccc(OCc4ccc(Cl)cc4)c3=O)cn12 | 6.19 | 6.00 | – | – | – | –
Cc1c(C2CC2)nc2ccc(-n3ccc(OCc4ccc(F)cc4)cc3=O)cn12 | 7.55 | 7.33 | – | – | – | –
Cc1c(C(=O)N(C)C)nc2ccc(-n3ccc(OCc4ccc(F)cc4)cc3=O)cn12 | < 6.00 | < 6.00 | – | – | – | –
CC(=O)c1nc2ccc(-n3ccc(OCc4ccc(F)cc4)cc3=O)cn2c1C | < 6.00 | < 6.00 | – | – | – | –
Cc1c(C2CC2)nc2ccc(-n3ccc(OCc4cccnc4)cc3=O)cn12 | < 6.00 | < 6.00 | – | – | – | –
Cc1c(C2CC2)nc2ccc(-n3cnc(OCc4ccc(Cl)cc4)cc3=O)cn12 | 6.85 | 6.82 | – | – | – | 2.9
Cc1c(C2CC2)nc2ccc(-n3ccc(OCc4ccc(Cl)cn4)cc3=O)cn12 | 7.72 | 7.62 | – | – | – | –
COCc1nc2ccc(-n3ccc(OCc4ccc(F)cc4)cc3=O)cn2c1C | < 6.00 | < 6.00 | – | – | – | –
Cc1cn(-c2ccc3nc(C4CC4)c(C)n3c2)c(=O)cc1OCc1ccc(Cl)cc1 | 6.82 | 6.68 | – | – | – | –
Cc1c(C2CC2)nc2ccc(-n3ccc(OCc4ccncc4)cc3=O)cn12 | < 6.00 | < 6.00 | – | – | – | –
Cc1c(C2CC2)nc2ccc(-n3ccc4c(c3=O)CCC(c3ccc(Cl)cc3)O4)cn12 (stereo unspecified) | 7.21 | 7.03 | – | – | – | –
Cc1c(C2CC2)cc2ccc(NC(=O)COc3ccc(OC(F)(F)F)cc3)cn12 | < 6.00 | < 6.00 | – | – | – | –
Cc1c(C2CC2)nc2ccc(-n3ncc(OCc4ccc(Cl)cc4)cc3=O)cn12 | 6.96 | 7.04 | – | – | – | 3.7
Cc1c(C2CC2)nc2ccc(-n3ccc(Oc4ccc(OC(F)(F)F)cc4)cc3=O)cn12 | 6.02 | < 6.00 | – | – | – | –
